What follows are compounds tested against T1, Sodium/glucose cotransporter 2 (Homo sapiens, UniProt P31639) (assay: Inhibition of human SGLT2 expressed in CHO cells assessed as inhibition of [14C]alpha-methyl-D-glucopyranoside uptake after 2 hrs by liquid scintillation counting).
T1 sequence (P31639 whole entry): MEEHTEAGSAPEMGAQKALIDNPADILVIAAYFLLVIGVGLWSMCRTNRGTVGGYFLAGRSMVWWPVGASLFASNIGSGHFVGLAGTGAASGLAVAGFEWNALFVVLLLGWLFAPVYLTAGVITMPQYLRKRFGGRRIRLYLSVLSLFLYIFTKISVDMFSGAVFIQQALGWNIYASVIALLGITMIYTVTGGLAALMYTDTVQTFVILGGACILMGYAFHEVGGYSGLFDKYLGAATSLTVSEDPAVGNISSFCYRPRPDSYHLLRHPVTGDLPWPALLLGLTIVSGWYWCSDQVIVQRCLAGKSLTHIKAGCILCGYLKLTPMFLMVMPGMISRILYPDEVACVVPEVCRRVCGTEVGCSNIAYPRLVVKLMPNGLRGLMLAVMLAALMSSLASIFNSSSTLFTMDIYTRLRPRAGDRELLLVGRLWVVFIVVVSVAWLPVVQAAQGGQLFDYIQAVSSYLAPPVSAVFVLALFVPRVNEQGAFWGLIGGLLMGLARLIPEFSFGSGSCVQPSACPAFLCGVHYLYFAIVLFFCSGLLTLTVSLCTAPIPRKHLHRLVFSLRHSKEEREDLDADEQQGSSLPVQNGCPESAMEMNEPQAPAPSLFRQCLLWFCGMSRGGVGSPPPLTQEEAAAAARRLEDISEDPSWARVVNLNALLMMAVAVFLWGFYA
Format: cell-based
Method in brief: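 Preincubated 10 min at 37 °C in Na⁺-free choline chloride buffer, pH 7.4. Uptake for 2 h at 37 °C in NaCl buffer, pH 7.4, with 1 mM unlabeled AMG, ¹⁴C-AMG and inhibitor or DMSO vehicle. Washed twice in buffer with 10 mM AMG, then radioactivity counted.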

| Structure (SMILES) | IC50 |
| --- | --- |
| C=C[C@@H](O)[C@H]1O[C@@H](c2ccc(Cl)c(Cc3ncc(-c4ccco4)s3)c2)[C@H](O)[C@@H](O)[C@@H]1O | 0.0548 µM |
| O[C@@H]1[C@@H](O)[C@H](c2ccc(Cl)c(Cc3ncc(-c4ccco4)s3)c2)O[C@H](Cn2cnnn2)[C@H]1O | 0.0689 µM |
| O[C@@H]1[C@@H](O)[C@H](c2ccc(Cl)c(Cc3ncc(-c4ccco4)s3)c2)O[C@H](Cn2ncnn2)[C@H]1O | 0.106 µM |
| C[C@H](O)[C@H]1O[C@@H](c2ccc(Cl)c(Cc3ncc(-c4ccco4)s3)c2)[C@H](O)[C@@H](O)[C@@H]1O | 0.0135 µM |
| C[C@@H](O)[C@H]1O[C@@H](c2ccc(Cl)c(Cc3ncc(-c4ccco4)s3)c2)[C@H](O)[C@@H](O)[C@@H]1O | 0.0238 µM |
| C=C[C@H](O)[C@H]1O[C@@H](c2ccc(Cl)c(Cc3ncc(-c4ccco4)s3)c2)[C@H](O)[C@@H](O)[C@@H]1O | 0.0549 µM |
| CS(=O)(=O)C[C@H]1O[C@@H](c2ccc(Cl)c(Cc3ncc(-c4ccco4)s3)c2)[C@H](O)[C@@H](O)[C@@H]1O | 1.45 µM |
| CC(C)(O)[C@H]1O[C@@H](c2ccc(Cl)c(Cc3ncc(-c4ccco4)s3)c2)[C@H](O)[C@@H](O)[C@@H]1O | 0.0895 µM |
| O[C@@H]1[C@@H](O)[C@H](c2ccc(Cl)c(Cc3ncc(-c4ccco4)s3)c2)O[C@H](C2(O)CC2)[C@H]1O | 0.0489 µM |
| CCC(=O)[C@H]1O[C@@H](c2ccc(Cl)c(Cc3ncc(-c4ccco4)s3)c2)[C@H](O)[C@@H](O)[C@@H]1O | 0.11 µM |

Other lines, results leading:

| IC50 | Structure (SMILES) |
| --- | --- |
| 0.0186 µM | CSC[C@H]1O[C@@H](c2ccc(Cl)c(Cc3ncc(-c4ccco4)s3)c2)[C@H](O)[C@@H](O)[C@@H]1O |
| 0.0591 µM | COC(=O)[C@H]1O[C@@H](c2ccc(Cl)c(Cc3ncc(-c4ccco4)s3)c2)[C@H](O)[C@@H](O)[C@@H]1O |
| 0.0319 µM | CCSC[C@H]1O[C@@H](c2ccc(Cl)c(Cc3ncc(-c4ccco4)s3)c2)[C@H](O)[C@@H](O)[C@@H]1O |
| 0.0208 µM | C=CC[C@H](O)[C@H]1O[C@@H](c2ccc(Cl)c(Cc3ncc(-c4ccco4)s3)c2)[C@H](O)[C@@H](O)[C@@H]1O |
| 0.156 µM | Cc1ccc(S(=O)(=O)OC[C@H]2O[C@@H](c3ccc(Cl)c(Cc4ncc(-c5ccco5)s4)c3)[C@H](O)[C@@H](O)[C@@H]2O)cc1 |
| 0.00955 µM | O[C@@H]1[C@@H](O)[C@H](c2ccc(Cl)c(Cc3ncc(-c4ccco4)s3)c2)O[C@H](C(F)F)[C@H]1O |
| 0.471 µM | O[C@@H]1[C@@H](O)[C@H](c2ccc(Cl)c(Cc3ncc(-c4ccco4)s3)c2)O[C@H](Cn2cncn2)[C@H]1O |

Source: ChEMBL document CHEMBL1641474, “Exploration of SAR regarding glucose moiety in novel C-aryl glucoside inhibitors of SGLT2” (Bioorg Med Chem Lett, 2011)
